Assay outcomes from PubChem.
Sampled rows, rich in hits. Any-hit rate of the full collection: about 2.6%.
Granule exo inh = blocks lytic granule exocytosis; TALL-104 LAMP-1 surface exposure, flow cytometry; cells stimulated with thapsigargin and PMA; inhibition, % at 10 µM; 360,000 tested, 0.66% active; AID 651702;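 active = inhibition above about 55%, limit read from the data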
MC4R ag barr = human MC4R agonism via beta-arrestin; P32245; U2OS MC4R beta-arrestin complementation, luminescence; percent of melanotan II response, DMSO zero; activation, % at 8.9 µM; 360,000 tested, 0.98% active;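 active = activation above a per-plate cutoff, the mean activation of sample wells on that plate plus 3 SD, cut at about 8% in these data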
Target sequence (P32245 whole entry, looked up): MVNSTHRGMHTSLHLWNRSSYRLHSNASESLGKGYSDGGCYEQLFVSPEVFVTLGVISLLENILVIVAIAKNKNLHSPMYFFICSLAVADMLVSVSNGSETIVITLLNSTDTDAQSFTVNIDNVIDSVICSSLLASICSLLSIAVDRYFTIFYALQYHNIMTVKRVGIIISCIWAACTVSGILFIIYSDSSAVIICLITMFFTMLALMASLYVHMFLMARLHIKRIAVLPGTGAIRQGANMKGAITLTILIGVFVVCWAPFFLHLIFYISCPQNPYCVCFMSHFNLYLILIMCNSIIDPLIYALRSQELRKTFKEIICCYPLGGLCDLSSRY
EP2 antag = blocks the human prostaglandin E2 receptor EP2 | P43116 | C6 glioma cells expressing human EP2, cAMP TR-FRET; cells stimulated with saturating PGE2 | inhibition, % at 25 µM | 260,000 tested, 0.52% active;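 active = percent inhibition above 40 after rounding to a whole number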;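 also: rat C6 glioma host cells with rolipram phosphodiesterase inhibitor present; the protocol text gives 20 µM as final concentration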
MC4R antagonist = human MC4R antagonism in cAMP assay | 360,000 tested, 0.48% active | inhibition, % at 6.5 µM | AID 540295 | P32245 | MC4R-expressing cells, MTII-stimulated cAMP, LANCE TR-FRET;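 active = inhibition above its plate's cutoff, the mean of tested wells on that plate plus 3 SD, cut at about 29% in these data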;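 also: 0% = Melanotan II alone and 100% = Melanotan II plus saturating MCL0020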
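System: U2OS cells stably expressing human melanocortin 4 receptor (MC4R). Reagent: Melanotan II challenge after compound preincubation. Doses: 6.5 µM. Times: 30-min compound, 1-h challenge, 1-h detection, room temperature. Measured by: TR-FRET with Eu-cAMP and labeled anti-cAMP, 671 nm. Replicates: singlicate.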
EP2 modulator = modulates human prostaglandin E2 receptor EP2 signaling | P43116 | EP2-expressing cells, cAMP HTRF FRET, PGE2 co-stimulation | induction, % at 25 µM | 260,000 tested, 0.83% active | AID 940;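 active = compounds whose cAMP rise, as percent of the full-agonist control response, exceeds 60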;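 also: rat C6 glioma line stably carrying human EP2 under a CMV promoter; the protocol text gives 20 µM as final concentration; 100% = response of wells given 1 µM PGE2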
T cell HTS = T cell immune modulators affecting CD8 T cell-vesicle binding. 2C CD8+ T cell-vesicle binding, flow cytometry; hits give low values. response (vesicle binding), % at 7 µM. 330,000 tested, 0.068% active. AID 2052;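 active = response, share of CD8 T cells binding vesicles, and their 90th percentile fluorescence all below set limits, cut at about 80% in these data, passing the limit was not always enough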;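 also: values below 100% mean blocked vesicle binding to the CD8+ T cells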
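Material: 2C TCR transgenic mouse naive CD8+ T cells, MACS-purified. Also added: QL9-charged Drosophila Ld/ICAM-1/B7-1 vesicles. Timing: binding 1.5 h at 37 °C. Measured by: high-throughput flow cytometry with anti-B7-1 and anti-CD8 staining. Read-out: percent CD8+ FL2 mean versus row control. Controls: Unloaded micro-vesicles (low), QL9 vesicles with 0.7% DMSO (high).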
EP2 confirm = human EP2 receptor cAMP induction, negative in counter-screens. shares compounds with EP2 modulator. C6 glioma EP2 cells, cAMP HTRF induction; plus low (about EC15) PGE2 agonist. calls only at 20 µM (by protocol). 1,300 tested, 47% active. AID 1080;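 active = cAMP induction above 50% in the main assay while under 30% in all four parallel counter assays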;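 also: rat C6 glioma cells stably expressing human EP2 receptor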
The depositor's hits bear a star; i = inactive; / = no result shown; + = active, no number; ! = not active in a repeat.

SMILES	Granule exo inh	MC4R ag barr	EP2 antag	MC4R antagonist	EP2 modulator	T cell HTS	EP2 confirm
Cc1ccccc1NC(=O)CSc1nc(COc2ccccc2)nc2ccccc12	1	1	7	4	85*	252	i
O=C(Nc1ccccc1)c1nn(-c2cccc(C(F)(F)F)c2)ccc1=O	2	-3	8	-2	84*	484	+
CCOC(=O)CSc1nc(Cc2ccccc2)nc2ccccc12	2	-4	10	0	70*	771	+
COc1ccc(C2=Nn3c(nnc3-c3ccccc3OC)SC2)cc1OC	4	-2	8	-48	74*	476	i
CCN(CC)CCCNC(=O)c1[nH]c(C)c(C(=O)NC2CCCCC2)c1C	-4	-1	2	9	-16	371	/
Nc1nc(F)nc2c1ncn2[C@@H]1O[C@H](CO)[C@@H](O)[C@@H]1O	-1	1	34	17	-26	157	/
O=C(CSc1nc2ccccc2o1)Nc1ccccc1N1CCCCCC1	1	4	0	4	71*	185	+
CC(C)OC(=O)CSc1nc(Cc2ccccc2)nc2ccccc12	5	-3	7	15	74*	295	+
COC(=O)CC1C(C)(C)C(OC(C)=O)[C@@H]2[C@@H](OC(C)=O)[C@]34O[C@@]2(O)[C@]1(C)C3CC[C@]1(C)C4=CC(=O)O[C@H]1c1ccoc1 (some centres not stated)	/	/	9	/	53	/	i
Cn1c(CN2CCOCC2)nnc1SCC(=O)Nc1cccc(C(F)(F)F)c1	0	-2	/	-2	/	415	/
O=C(CN1C(=O)NC2(CCc3ccccc3C2)C1=O)Nc1ccc(Cl)cc1F (configuration not stated)	5	-1	8	-3	1	800	/
Cc1cccc(OCCCC(=O)N2CCCc3ccccc32)c1C	10	3	7	11	82*	440	+
COC(=O)c1cc(-c2ccc3c(c2)OCO3)nc2ccccc12	-5	0	16	3	68*	278	i
Cc1cc(Oc2ccccc2F)nc(NCc2ccccc2)n1	-3	3	/	-4	66*	/	+
O=C1Nc2ccccc2C1Cc1ccccc1 (configuration not stated)	0	-1	3	-8	-28	385	/
CCOC(=O)C1CCCN(C(=O)c2cccc(C(F)(F)F)c2)CC1 (configuration not stated)	-6	-3	/	-4	/	/	/
CNC(=O)C1CCN(S(=O)(=O)c2ccc(Cl)cc2)CC1	/	/	5	/	1	/	/
COC(=O)C1C(=O)C2=C(CC1C)NC(C)=C(C(=O)OC1CCCCC1)C2c1ccc(N(C)C)cc1 (configuration not stated)	-3	-1	4	5	21	543	/
Cc1cc(SCC(=O)NCCC2=CCCCC2)nc2ccccc12	-4	0	5	-2	70*	582	i
Fc1ccc(Sc2nc(-c3ccccc3)nnc2C(F)(F)F)cc1	33	-3	9	3	65*	409	i
Cc1cccc(C(=O)Nc2cccc(OCC(=O)O)c2)c1	-3	-3	1	7	95*	133	+
CC(C)(C)c1ccc(NS(=O)(=O)c2ccc(N)cc2)cc1	-16	0	13	5	-33	112	/
C=CCSc1nc2ccccc2c(=O)n1Cc1ccccc1	1	3	10	2	72*	i	+
Cc1cc(C)c(S(=O)(=O)O)c(C)n1	1	0	12	-3	77*	395	i
C=CCN1C(=O)/C(=C2/Sc3ccc(OC)cc3N2C)SC1=Nc1ccccc1	11	-3	8	1	-2	397	/
SMILES	Granule exo inh	MC4R ag barr	EP2 antag	MC4R antagonist	EP2 modulator	T cell HTS	EP2 confirm
O=C1CCCc2ccccc2N1Cc1ccccc1Cl	-14	-1	11	1	16	463	/
CC(C)(C)OC(=O)NCCCC[C@@H](C(=O)N1CCN(C(=O)OC(C)(C)C)CC1)n1cc(CCC(=O)O)nn1	-3	0	10	11	23	208	/
CS(=O)(=O)N(Cc1ccco1)CC(O)Cn1c2ccccc2c2ccccc21 (configuration not stated)	7	1	5	2	-5	551	/
Cc1cccc(/C=N/Nc2cc(N3CCOCC3)nc(N3CCOCC3)n2)c1	0	5	4	-4	80*	332	+
O=c1cc2c(nn1Cc1c(Cl)cccc1Cl)-c1ccccc1CC2	43	-2	8	-15	78*	141	+
CCOC(=O)c1oc2ccccc2c1NC(=O)c1cccc(OC)c1OC	2	-1	10	2	66*	116	i
O=C1CCCc2ccccc2N1Cc1cccc(Cl)c1	2	-1	9	10	72*	301	i
COc1ccc(Cl)cc1-n1c(C)ccc1C	-4	-2	16	3	69*	573	i
NC(=Nc1nc(-c2ccccn2)cc2ccccc12)c1ccccn1	4	-3	/	-1	/	/	/
Cc1cccc(NC(=S)NNC(=O)c2ccc3c(c2)OCO3)c1	9	-1	4	15	-9	209	/
Clc1ccccc1-c1ncc(-c2ccccc2)o1	-5	1	/	-5	/	i	/
CCCCOc1ccccc1C1C(C(=O)OC)=C(C)N(C)C(C)=C1C(=O)OC	1	4	13	15	94*	350	+
CCOc1ccc(-c2nnn(CC(=O)Nc3cc(OC)ccc3OC)n2)cc1OCC	-4	0	6	2	19	331	/
O=c1c2ccccc2c2ccccc2c(=O)n1Cc1ccco1	2	0	4	10	84*	236	i
CC(C)(C)OC(=O)C[C@H]1C/C=C\C[C@@H](CC(=O)NCCO)C(=O)NC[C@H](c2ccccc2)OC1=O	-4	0	/	12	/	886	/
Cc1ccc2nc(-c3ccc(SCC(=O)Nc4nc(C)cs4)nc3)[nH]c2c1	-1	0	13	7	-26	713	/
O=C(NC(=S)N1CCN(c2ccc(Cl)cc2[N+](=O)[O-])CC1)c1cccs1	0	-4	11	4	-1	783	/
O=C(/C=C/c1ccccc1Cl)c1ccccc(=O)c1O	1	0	17	5	-62	406	/
O=C(O)CCCN1C(=O)/C(=C\c2ccco2)SC1=S	-1	-5	8	4	74*	/	+
O=C(c1ccc(Br)o1)N(Cc1ccccc1)Cc1ccccc1	5	6	/	4	54	543	+
Cc1c(N=Cc2c(O)n(Cc3ccco3)c(=O)c3ccccc23)c(=O)n(-c2ccccc2)n1C	0	-1	10	22	-14	54	/
COc1cc(C)c(C(=O)Oc2cc(C)c(C(=O)O)c(O)c2C)c(OC)c1C	20	-1	8	11	55	738	i
